NPR1 activator: GC-A (human) enzyme activation | P16066 | 0.14% of 370,000 active | activation, % at 10 µM | HEK293 GC-A cells, cGMP TR-FRET, EC30 ANP; 0% at EC30 ANP, 100% saturating ANP | AID 1671463; in the data active = activation above about 40%
TbMetRS inhib: Trypanosoma brucei MetRS inhibition | 0.4% of 360,000 active | purified T. brucei MetRS, ATP depletion, Kinase-Glo luminescence | inhibition, % at 11.9 µM;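 active = inhibition above a per-plate cutoff of the control wells' mean inhibition plus 3 SD, cut at about 5.5% in these data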;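 note: 0% = DMSO wells median and 100% = median of wells with control inhibitor compound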
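Test system: purified T. brucei MetRS enzyme. Also added: ATP, methionine and E. coli bulk tRNA substrates. Compound: 11.9 µM single point. Schedule: 15 min enzyme-compound preincubation, 2 h reaction, 10 min detection, 25 °C. Signal: luciferase luminescence of residual ATP, Kinase-Glo. Evaluation: percent inhibition versus plate control medians. Controls: DMSO wells, low control.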
SKN-1 block: blocks SKN-1 activity in C. elegans; AID 624304; 0.49% of 360,000 active; inhibition, % at 21.8 µM; C. elegans VP596 Pgst-4::GFP/RFP ratio, acrylamide-induced, 24 h;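 active = interference check ratio from 0.5 to 1.5 plus GFP to RFP signal ratio inhibition reaching or exceeding a fixed threshold, cut at about 30% in these data, passing the limit was not always enough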
MT1-MMP act inh: blocks activation of human MT1-MMP | P50281 | HT1080 RFP-PRO-GFP cells, GFP/RFP ratio fluorescence, overnight; percent of plate control window, DMSO zero | GFP/RFP ratio change, % at 20 µM | 0.061% of 360,000 active | AID 651647;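 active = GFP/RFP ratio change of at least 30% with cell ATP level not reduced by more than half and red fluorescence within 50% of control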
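Assay system – RFP-PRO-GFP reporter HT1080 cells · Compound dosing – single dose of 20 µM compound, 1% DMSO final · Incubation – overnight compound exposure at 37 °C · Measure – GFP/RFP fluorescence ratio · Benchmarks – DMSO wells and RFP-L50D-GFP cells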
GC-B act: GC-B (human) receptor activation; P20594; HEK293-GC-B cells, CNP EC30, cGMP TR-FRET; 0% at EC30 CNP, 100% saturating CNP; activation, % at 10 µM; 0.11% of 370,000 active;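 active = activation at 10 µM reaching about 35% in either raw or pattern-adjusted values, limit read from the data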
Bfl-1 A1 inh: inhibitors of the anti-apoptotic protein A1, read as caspase activation | MEF A1-2A-BIM cells, Caspase-Glo 3/7 luminescence, 3 h; percent of clofoctol response, vehicle zero | caspase activation, % (concentration not given with the values) | 0.066% of 330,000 active;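 active = over half of replicate activation scores above 10%, or exactly half above 10 with the replicate mean above 10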
Starred values were filed as active, the others as inactive; · = no result given. An excerpt weighted towards active compounds, which were near 1.1% of everything screened.

SMILES	NPR1 activator	TbMetRS inhib	SKN-1 block	MT1-MMP act inh	GC-B act	Bfl-1 A1 inh
O=C(Nc1cc(Cl)ccc1-n1cncn1)c1cc(F)cc(F)c1	-2	-1	-10	2	0	0
CCc1ccc(-c2nn(-c3cc(Cl)ccc3[N+](=O)[O-])c(=O)c3ccccc23)cc1	2	-2	37*	-4	1	·
O=C(Nc1cccc(Cl)c1)O[C@@H]1CC[C@@]23CCCN2C(=O)CCC[C@H]3C1	-1	·	·	·	-2	·
COc1ccc(C(C#N)=Cc2ccc(OC)c(OC)c2)cc1	0	0	1	-3	-2	·
O=[N+]([O-])c1cc(S(=O)(=O)N2CCCCCC2)ccc1F	8	0	-3	2	48*	0
CCOc1ccc(S(=O)(=O)N(C)CCO)cc1-c1nc2c(C(C)(C)C)nn(C)c2c(=O)[nH]1	59*	1	3	5	67*	-1
Cn1c(=O)c2cc(NC(=O)Cc3cccnc3)ccc2n1-c1ccc2ccccc2c1	47*	0	14	-1	68*	·
Cc1ccc2c([N+](=O)[O-])c(C)ccc2n1	3	1	35*	-9	-5	0
Clc1ccc(CSc2ccc(-c3cccnc3)nn2)cc1	0	0	37*	5	-3	1
Cc1ccc2sc(NC(=O)c3ccc(N4C(=O)CCC4=O)cc3)nc2c1C	30	-1	-3	4	2	2
O=C(CSc1nnc(COc2ccc(Cl)cc2)o1)OC1CCCCC1	76*	0	-19	2	17	-2
O=C(CCC(=O)c1ccc(F)cc1)OC1CCOC1=O (stereo not drawn)	56*	-2	9	-1	2	1
O=C(Nc1nc(-c2ccccc2)cs1)c1ccccc1F	12	0	53*	-1	-8	0
Clc1ccc(-c2nnc(-c3ccccc3)o2)c(Cl)c1	8	0	69*	1	-3	-6
CC(C)C(CCNCc1ccccn1)c1ccc(Cl)cc1 (stereo not drawn)	-52	0	38*	2	-18	2
NC(=O)NCc1cccc(Cl)c1	0	0	7	-2	8	0
C[C@@H]1C=C(C(=O)NCc2ccccc2)O[C@H](OCc2ccc(CO)cc2)C1	5	0	-2	1	1	1
CN(C)C(=O)c1ccccc1Sc1cc(Cl)ccc1Cl	-2	-2	8	4	-1	0
COC(=O)c1cc(C(C)c2ccccc2O)n2ccccc12 (stereo not drawn)	-15	·	·	·	-16	·
CC1=CC(=O)C(C(C)C)=C/C1=N\OS(=O)(=O)c1ccccc1	-10	·	·	·	7	·
Cn1c(=O)c2c(nc(NCC3CCCO3)n2C)n(C)c1=O (stereo not drawn)	11	0	16	4	0	1
CC(=O)Nc1ccc(S(=O)(=O)NCc2ccc3c(c2)cc(C)n3C)cc1	1	0	50*	47	2	0
Cc1cccc(CS(=O)(=O)c2ncc(Cl)c(C(=O)Nc3nnc(C(C)C)s3)n2)c1	·	0	-5	-4	·	8.1*
O=C(Nc1cccc(Oc2ccccc2)c1)C1Cc2c(-c3ccc4c(c3)OCO4)ccnc2O1 (stereo not drawn)	3	0	36*	-1	6	·
O=C(NC1CCCCN(Cc2cccc(Cl)c2)C1=O)c1cccc(C(F)(F)F)c1 (stereo not drawn)	3	·	·	·	-1	·
SMILES	NPR1 activator	TbMetRS inhib	SKN-1 block	MT1-MMP act inh	GC-B act	Bfl-1 A1 inh
N#CC(C#N)=C(N)/C(C#N)=C/c1cc(O)c(O)c(O)c1	-10	1	93*	-18	-13	-1
C=CCN1C(=O)[C@@H](CC(=O)NCc2ccccc2)[C@]2(C(=O)OCC)CCCCC/C=C/12	-1	·	·	·	4	·
Cc1cccc(NC(=O)C2CCCN(c3nnc(-n4cccc4)s3)C2)c1C (stereo not drawn)	1	·	·	·	-6	·
O=C(COc1ccccc1[N+](=O)[O-])Nc1ccc(NC(=O)c2cc3ccccc3o2)cc1	-3	1	0	-3	5	7.5*
COc1cccc(N2CCN(CC(=O)N(C)Cc3ccccc3Cl)CC2)c1	-1	·	·	·	-1	·
C(#Cc1ccc2c(c1)COc1c3ccccc3nn1-2)c1ccccc1	0	0	37*	-12	0	-3
O=C(NC1CCCC1)C1C(c2ccc(C(F)(F)F)cc2)=Nc2ccccc2N1C(=O)c1ccco1 (stereo not drawn)	-1	-1	41*	-1	-2	·
Fc1ccc(N2CCN(c3cnc4ccccc4n3)CC2)cc1	-3	-1	63*	0	-2	-2
COc1ccc(CNC(=O)CSc2nc3ccc(OC)cc3[nH]2)cc1	-3	3	-5	1	-1	-2
O=C(NCc1cccs1)c1csc([C@@H]2O[C@H](CO)[C@H](O)[C@H](O)[C@H]2O)n1	-2	0	43*	0	4	·
Clc1cccc(OCc2nc(-c3ccncc3)no2)c1	1	0	48*	1	-6	0
O=C(CSc1nc2ccccc2c2nc3ccccc3n12)NCc1ccco1	2	0	48*	-2	-2	-1
COc1ccc2nc(NC(=O)c3cccc(N4C(=O)CCC4=O)c3)sc2c1	54*	0	-16	3	0	-3
COc1cccc(NC(=O)Nc2nnc(Cc3ccc(OC)c(OC)c3)s2)c1	2	-1	1	5	7	0
Cc1ccc(-c2cc(C(=O)NN=Cc3cccc(Oc4ccccc4)c3)[nH]n2)cc1C	-3	·	·	·	2	·
COc1ccc(OC)c(S(=O)(=O)N2CCCCC2C(=O)N2CCN(c3ccc(F)cc3)CC2)c1 (stereo not drawn)	-2	·	·	·	-2	·
N#Cc1c(NCCN)nc(-c2ccco2)c2c1CCCC2	-14	-1	2	2	-3	0
O=C(CCC(=O)N1CCN(C2c3ccccc3-c3ccccc32)CC1)Nc1nnc(C(F)(F)F)s1	2	·	·	·	-7	·
CCn1c2ccccc2c2cc(NC(=O)COC(=O)c3cc(F)cc(F)c3)ccc21	-4	·	·	·	1	·
COc1ccc(N2CCN(c3cnc4ccccc4n3)CC2)cc1	-3	-1	3	2	2	-1
Cc1c(CN2CCCC(C(=O)Nc3cccc(-n4cccn4)c3)C2)cnn1C (stereo not drawn)	1	0	36*	-2	-3	0
C/C(=N\NC(=O)Cc1cc(=O)[nH][nH]1)c1ccc([N+](=O)[O-])cc1	3	·	·	·	-18	·
O=C(CSc1nnc(SCc2cccc3ccccc23)s1)c1ccc(F)cc1	1	·	·	·	-7	·
N#Cc1c(NC(=O)c2ccccc2Cl)n(Cc2ccccc2)c2nc3ccccc3nc12	1	6.8*	18	-78	10	0
CSC[C@H]1CN(Cc2ccccc2)C(=O)[C@@H]1CC(=O)Nc1ccccc1	-4	0	-15	3	5	·

Source: PubChem
